Reference: ChEMBL document CHEMBL1151848, “Aryl nucleoside H-phosphonates. Part 16: synthesis and anti-HIV-1 activity of di-aryl nucleoside phosphotriesters” (Bioorg Med Chem, 2009)

system: not listed separately; experiment: Chemical stability assessed as chemical hydrolysis half life in RPMI-1640 culture medium by HPLC analysis; assay type: physicochemical; conditions: not given
In short: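 Chemical hydrolysis of the compounds was followed in RPMI-1640 medium alone.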

| Structure (SMILES) | half-life |
| --- | --- |
| Cc1ncccc1OP(=O)(OC[C@H]1O[C@@H](n2cc(C)c(=O)[nH]c2=O)C[C@@H]1N=[N+]=[N-])Oc1ccccc1 (stereo partly specified) | 82.5 h |
| Cc1cn([C@H]2C[C@H](N=[N+]=[N-])[C@@H](COP(=O)(Oc3cccnc3)Oc3ccc(Cl)cc3Cl)O2)c(=O)[nH]c1=O (stereo partly specified) | 6.6 h |
| Cc1cn([C@H]2C[C@H](N=[N+]=[N-])[C@@H](COP(=O)(Oc3cccnc3)Oc3cccnc3)O2)c(=O)[nH]c1=O | 4.92 h |
| O=c1ccn([C@H]2CC[C@@H](COP(=O)(Oc3ccncc3)Oc3cccnc3)O2)c(=O)[nH]1 (stereo partly specified) | 7 h |

system: not listed separately; experiment: Selectivity index, ratio of CC50 for human MT4 cells to EC50 for HIV1 3B; assay type: toxicity, cell-based; conditions: read-out: Ratio CC50/EC50

| Structure (SMILES) | selectivity ratio |
| --- | --- |
| Cc1ncccc1OP(=O)(OC[C@H]1O[C@@H](n2cc(C)c(=O)[nH]c2=O)C[C@@H]1N=[N+]=[N-])Oc1ccccc1 (stereo partly specified) | > 1000 |
| Cc1cn([C@H]2C[C@H](N=[N+]=[N-])[C@@H](COP(=O)(Oc3cccnc3)Oc3ccc(Cl)cc3Cl)O2)c(=O)[nH]c1=O (stereo partly specified) | > 10000 |
| Cc1cn([C@H]2C[C@H](N=[N+]=[N-])[C@@H](COP(=O)(Oc3cccnc3)Oc3cccnc3)O2)c(=O)[nH]c1=O | > 10000 |
| O=c1ccn([C@H]2CC[C@@H](COP(=O)(Oc3ccncc3)Oc3cccnc3)O2)c(=O)[nH]1 (stereo partly specified) | > 7 |

system: Human immunodeficiency virus 1; experiment: Antiviral activity against HIV1 3B infected in human MT4 cells assessed as protection from virus-induced cytopathogenicity after 4 days by MTT assay; assay type: functional, organism-based; conditions: Human immunodeficiency virus 1, 3B, MT4, 96 h
In short: (§1)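 MT-4 cells, acutely infected at m.o.i. 0.01, were used to read inhibition of HIV-1-induced cytopathogenicity. Compounds were made as 100 mM DMSO stocks and diluted in culture medium. Viability was read by MTT. EC50 is the concentration giving 50% protection, as the mean (+SD) of three independent determinations.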

| Structure (SMILES) | EC50 |
| --- | --- |
| Cc1ncccc1OP(=O)(OC[C@H]1O[C@@H](n2cc(C)c(=O)[nH]c2=O)C[C@@H]1N=[N+]=[N-])Oc1ccccc1 (stereo partly specified) | 100 nM |
| Cc1cn([C@H]2C[C@H](N=[N+]=[N-])[C@@H](COP(=O)(Oc3cccnc3)Oc3ccc(Cl)cc3Cl)O2)c(=O)[nH]c1=O (stereo partly specified) | 10 nM |
| Cc1cn([C@H]2C[C@H](N=[N+]=[N-])[C@@H](COP(=O)(Oc3cccnc3)Oc3cccnc3)O2)c(=O)[nH]c1=O | 10 nM |
| O=c1ccn([C@H]2CC[C@@H](COP(=O)(Oc3ccncc3)Oc3cccnc3)O2)c(=O)[nH]1 (stereo partly specified) | 14000 nM |

system: Human immunodeficiency virus 1; experiment: Antiviral activity against non-nucleoside reverse transcriptase inhibitor-resistant HIV1 bearing reverse transcriptase A17 (K103N, Y181C) mutation infected in human MT4 cells assessed as protection from virus-induced cytopathogenicity after 4 days by MTT assay; assay type: functional, organism-based; conditions: Human immunodeficiency virus 1, MT4, 96 h; in short: as §1

| Structure (SMILES) | EC50 |
| --- | --- |
| Cc1ncccc1OP(=O)(OC[C@H]1O[C@@H](n2cc(C)c(=O)[nH]c2=O)C[C@@H]1N=[N+]=[N-])Oc1ccccc1 (stereo partly specified) | 60 nM |
| Cc1cn([C@H]2C[C@H](N=[N+]=[N-])[C@@H](COP(=O)(Oc3cccnc3)Oc3ccc(Cl)cc3Cl)O2)c(=O)[nH]c1=O (stereo partly specified) | 8 nM |
| Cc1cn([C@H]2C[C@H](N=[N+]=[N-])[C@@H](COP(=O)(Oc3cccnc3)Oc3cccnc3)O2)c(=O)[nH]c1=O | 3 nM |
| O=c1ccn([C@H]2CC[C@@H](COP(=O)(Oc3ccncc3)Oc3cccnc3)O2)c(=O)[nH]1 (stereo partly specified) | 5000 nM |

system: not listed separately; experiment: Cytotoxicity against human MT4 cells after 96 hrs by MTT assay; assay type: cell-based; conditions: not given
In short: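 Exponentially growing mock-infected MT-4 cells were seeded at 1 × 10⁵ cells/ml in RPMI-1640 with 10% FCS, penicillin G and streptomycin. They were incubated with serial compound dilutions at 37 °C in humidified 5% CO₂, and viability was read by MTT after 96 h. CC50 is the concentration reducing viability by 50%, as the mean of three independent determinations.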

| Structure (SMILES) | CC50 at 96 h |
| --- | --- |
| Cc1ncccc1OP(=O)(OC[C@H]1O[C@@H](n2cc(C)c(=O)[nH]c2=O)C[C@@H]1N=[N+]=[N-])Oc1ccccc1 (stereo partly specified) | > 100000 nM |
| Cc1cn([C@H]2C[C@H](N=[N+]=[N-])[C@@H](COP(=O)(Oc3cccnc3)Oc3ccc(Cl)cc3Cl)O2)c(=O)[nH]c1=O (stereo partly specified) | > 100000 nM |
| Cc1cn([C@H]2C[C@H](N=[N+]=[N-])[C@@H](COP(=O)(Oc3cccnc3)Oc3cccnc3)O2)c(=O)[nH]c1=O | > 100000 nM |
| O=c1ccn([C@H]2CC[C@@H](COP(=O)(Oc3ccncc3)Oc3cccnc3)O2)c(=O)[nH]1 (stereo partly specified) | > 100000 nM |

system: Human immunodeficiency virus 1; experiment: Antiviral activity against efavirenz-resistant HIV1 infected in human MT4 cells assessed as protection from virus-induced cytopathogenicity after 4 days by MTT assay; assay type: functional, organism-based; conditions: Human immunodeficiency virus 1, MT4, 96 h; in short: as §1

| Structure (SMILES) | EC50 |
| --- | --- |
| Cc1ncccc1OP(=O)(OC[C@H]1O[C@@H](n2cc(C)c(=O)[nH]c2=O)C[C@@H]1N=[N+]=[N-])Oc1ccccc1 (stereo partly specified) | 90 nM |
| Cc1cn([C@H]2C[C@H](N=[N+]=[N-])[C@@H](COP(=O)(Oc3cccnc3)Oc3ccc(Cl)cc3Cl)O2)c(=O)[nH]c1=O (stereo partly specified) | 10 nM |
| Cc1cn([C@H]2C[C@H](N=[N+]=[N-])[C@@H](COP(=O)(Oc3cccnc3)Oc3cccnc3)O2)c(=O)[nH]c1=O | 10 nM |
| O=c1ccn([C@H]2CC[C@@H](COP(=O)(Oc3ccncc3)Oc3cccnc3)O2)c(=O)[nH]1 (stereo partly specified) | 7000 nM |

system: Human immunodeficiency virus 1; experiment: Antiviral activity against MDR1-resistant HIV1 infected in human MT4 cells assessed as protection from virus-induced cytopathogenicity after 4 days by MTT assay; assay type: functional, organism-based; conditions: Human immunodeficiency virus 1, MT4, 96 h; in short: as §1

| Structure (SMILES) | EC50 |
| --- | --- |
| Cc1ncccc1OP(=O)(OC[C@H]1O[C@@H](n2cc(C)c(=O)[nH]c2=O)C[C@@H]1N=[N+]=[N-])Oc1ccccc1 (stereo partly specified) | 1600 nM |
| Cc1cn([C@H]2C[C@H](N=[N+]=[N-])[C@@H](COP(=O)(Oc3cccnc3)Oc3ccc(Cl)cc3Cl)O2)c(=O)[nH]c1=O (stereo partly specified) | 100 nM |
| Cc1cn([C@H]2C[C@H](N=[N+]=[N-])[C@@H](COP(=O)(Oc3cccnc3)Oc3cccnc3)O2)c(=O)[nH]c1=O | 100 nM |
| O=c1ccn([C@H]2CC[C@@H](COP(=O)(Oc3ccncc3)Oc3cccnc3)O2)c(=O)[nH]1 (stereo partly specified) | ≥ 100000 nM |

system: Human immunodeficiency virus 1; experiment: Antiviral activity against non-nucleoside reverse transcriptase inhibitor-resistant HIV1 bearing reverse transcriptase N119 (Y181C) mutation infected in human MT4 cells assessed as protection from virus-induced cytopathogenicity after 4 days by MTT assay; assay type: functional, organism-based; conditions: Human immunodeficiency virus 1, MT4, 96 h; in short: as §1

| Structure (SMILES) | EC50 |
| --- | --- |
| Cc1ncccc1OP(=O)(OC[C@H]1O[C@@H](n2cc(C)c(=O)[nH]c2=O)C[C@@H]1N=[N+]=[N-])Oc1ccccc1 (stereo partly specified) | 80 nM |
| Cc1cn([C@H]2C[C@H](N=[N+]=[N-])[C@@H](COP(=O)(Oc3cccnc3)Oc3ccc(Cl)cc3Cl)O2)c(=O)[nH]c1=O (stereo partly specified) | 10 nM |
| Cc1cn([C@H]2C[C@H](N=[N+]=[N-])[C@@H](COP(=O)(Oc3cccnc3)Oc3cccnc3)O2)c(=O)[nH]c1=O | 10 nM |
| O=c1ccn([C@H]2CC[C@@H](COP(=O)(Oc3ccncc3)Oc3cccnc3)O2)c(=O)[nH]1 (stereo partly specified) | 9000 nM |

system: Human immunodeficiency virus 1; experiment: Antiviral activity against azidothymidine-resistant HIV1 infected in human MT4 cells assessed as protection from virus-induced cytopathogenicity after 4 days by MTT assay; assay type: functional, organism-based; conditions: Human immunodeficiency virus 1, MT4, 96 h; in short: as §1

| Structure (SMILES) | EC50 |
| --- | --- |
| Cc1ncccc1OP(=O)(OC[C@H]1O[C@@H](n2cc(C)c(=O)[nH]c2=O)C[C@@H]1N=[N+]=[N-])Oc1ccccc1 (stereo partly specified) | 4700 nM |
| Cc1cn([C@H]2C[C@H](N=[N+]=[N-])[C@@H](COP(=O)(Oc3cccnc3)Oc3ccc(Cl)cc3Cl)O2)c(=O)[nH]c1=O (stereo partly specified) | 400 nM |
| Cc1cn([C@H]2C[C@H](N=[N+]=[N-])[C@@H](COP(=O)(Oc3cccnc3)Oc3cccnc3)O2)c(=O)[nH]c1=O | 700 nM |
| O=c1ccn([C@H]2CC[C@@H](COP(=O)(Oc3ccncc3)Oc3cccnc3)O2)c(=O)[nH]1 (stereo partly specified) | > 100000 nM |
